According to ChEMBL document CHEMBL1144688, “Gentisyl alcohol derivatives from the marine-derived fungus Penicillium terrestre” (J Nat Prod, 2008):
pIC50: −log10 of the molar value.

Experiments:
MOLT-4 = test: Cytotoxicity against human MOLT4 cells by MTT assay; assay type: functional, cell-based
Procedure, shortened: (§1)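 Cells at 5 × 10^4 cells/mL were preincubated for 24 h, then exposed to compounds in MeOH at various concentrations for 72 h. MTT (5 mg/mL) was added for 4 h, the formazan was dissolved in DMSO, and absorbance was read at 540 nm.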

Bel-7402 = test: Cytotoxicity against human BEL-7402 cells by SRB method; assay type: functional, cell-based
Procedure, shortened: (§2)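 Cells were plated at 2 × 10^5 cells/mL and treated with test compounds in MeOH over a concentration range for 24 h. They were then fixed with 12% TCA, stained with 0.4% SRB and read at 515 nm. IC50 was taken from the linear portion of log dose–response curves.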

A549 = test: Cytotoxicity against human A549 cells by SRB method; assay type: functional, cell-based; procedure, shortened: as §2
HL-60 = test: Cytotoxicity against human HL60 cells by MTT assay; assay type: functional, cell-based; procedure, shortened: as §1
[1] = DPPH radical scavenging activity; assay type: functional
Procedure, shortened: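 Samples dissolved in MeOH were mixed with methanolic DPPH, shaken and left for 30 min. Absorbance was read at 520 nm and percent inhibition calculated. IC50 is the concentration that scavenges 50% of the DPPH radicals.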

[2] = biological target: Proto-oncogene tyrosine-protein kinase Src (Homo sapiens) (UniProt P12931); test: Inhibition of Src kinase at 10 uM by ELISA
Sequence of Proto-oncogene tyrosine-protein kinase Src (Homo sapiens) (P12931 2-536 limits assumed): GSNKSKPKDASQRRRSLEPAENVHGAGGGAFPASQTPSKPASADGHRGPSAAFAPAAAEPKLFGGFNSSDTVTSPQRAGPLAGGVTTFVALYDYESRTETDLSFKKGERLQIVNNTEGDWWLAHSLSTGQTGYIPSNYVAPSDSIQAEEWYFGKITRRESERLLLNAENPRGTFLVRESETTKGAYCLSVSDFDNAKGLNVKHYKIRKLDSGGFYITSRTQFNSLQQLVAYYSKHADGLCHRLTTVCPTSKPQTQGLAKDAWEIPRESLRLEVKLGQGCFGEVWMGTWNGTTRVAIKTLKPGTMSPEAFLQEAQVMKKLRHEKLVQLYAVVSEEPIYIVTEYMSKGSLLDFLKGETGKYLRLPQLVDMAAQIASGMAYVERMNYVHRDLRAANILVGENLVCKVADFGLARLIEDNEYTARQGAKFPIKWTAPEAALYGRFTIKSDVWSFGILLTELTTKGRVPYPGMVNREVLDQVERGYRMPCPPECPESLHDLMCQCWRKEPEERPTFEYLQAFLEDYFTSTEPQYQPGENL
Procedure, shortened: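 ELISA on plates precoated with 20 µg/mL poly(Glu,Tyr)4:1, using purified kinase and 5 µM ATP in 50 mM HEPES pH 7.4 with MgCl2, MnCl2, Na3VO4 and DTT, for 1 h at 37 °C. Phosphotyrosine was detected with PY99 antibody, then HRP anti-mouse IgG and o-phenylenediamine/H2O2, read at 490 nm. Inhibition was calculated against the 1% DMSO control, in duplicate.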

[3] = biological target: Vascular endothelial growth factor receptor 2 (Homo sapiens) (UniProt P35968); conditions: at 10 µM
Sequence of Vascular endothelial growth factor receptor 2 (Homo sapiens) (P35968 whole entry): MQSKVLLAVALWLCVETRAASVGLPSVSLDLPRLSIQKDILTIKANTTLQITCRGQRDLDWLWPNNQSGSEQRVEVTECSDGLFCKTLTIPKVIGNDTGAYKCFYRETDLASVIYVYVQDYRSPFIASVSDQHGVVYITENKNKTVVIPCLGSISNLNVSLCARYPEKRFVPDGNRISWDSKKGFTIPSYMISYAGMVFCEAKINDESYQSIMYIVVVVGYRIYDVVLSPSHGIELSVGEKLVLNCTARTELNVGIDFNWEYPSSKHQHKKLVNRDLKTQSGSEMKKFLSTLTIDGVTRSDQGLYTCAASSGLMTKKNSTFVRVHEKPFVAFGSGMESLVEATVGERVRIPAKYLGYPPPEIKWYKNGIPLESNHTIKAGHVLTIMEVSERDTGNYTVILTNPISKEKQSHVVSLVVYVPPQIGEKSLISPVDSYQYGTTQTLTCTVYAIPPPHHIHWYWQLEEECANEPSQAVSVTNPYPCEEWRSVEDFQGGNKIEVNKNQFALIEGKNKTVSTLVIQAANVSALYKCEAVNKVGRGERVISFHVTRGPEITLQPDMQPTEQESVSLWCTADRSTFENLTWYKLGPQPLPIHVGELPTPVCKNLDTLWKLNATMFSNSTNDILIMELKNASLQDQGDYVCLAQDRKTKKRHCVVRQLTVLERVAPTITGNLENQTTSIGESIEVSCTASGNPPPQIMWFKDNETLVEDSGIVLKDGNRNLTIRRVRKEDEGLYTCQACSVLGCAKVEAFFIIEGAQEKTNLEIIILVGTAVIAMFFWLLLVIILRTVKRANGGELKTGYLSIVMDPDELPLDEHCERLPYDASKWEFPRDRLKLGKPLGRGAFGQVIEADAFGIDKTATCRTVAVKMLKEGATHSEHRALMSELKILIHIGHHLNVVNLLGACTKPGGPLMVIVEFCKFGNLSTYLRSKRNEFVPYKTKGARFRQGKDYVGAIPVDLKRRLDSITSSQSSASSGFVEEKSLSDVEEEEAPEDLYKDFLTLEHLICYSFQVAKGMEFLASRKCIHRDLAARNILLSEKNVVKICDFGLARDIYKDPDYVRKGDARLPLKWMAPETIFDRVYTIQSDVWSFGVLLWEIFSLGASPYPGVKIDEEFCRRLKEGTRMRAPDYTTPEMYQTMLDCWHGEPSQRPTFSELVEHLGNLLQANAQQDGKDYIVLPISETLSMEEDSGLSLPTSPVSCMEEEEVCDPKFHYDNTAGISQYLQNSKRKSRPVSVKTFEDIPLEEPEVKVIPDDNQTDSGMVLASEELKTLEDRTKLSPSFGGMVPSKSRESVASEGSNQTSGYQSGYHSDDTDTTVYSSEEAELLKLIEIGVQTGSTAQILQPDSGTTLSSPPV

Row | SMILES | pIC50 (MOLT-4) | pIC50 (Bel-7402) | pIC50 (A549) | pIC50 (HL-60) | pIC50 [1] | inhibition [2] | inhibition [3]
1 | COCc1cc(O)c(Cc2cc(O)ccc2O)cc1O | 5.24 | 4.21 | 4.47 | 5.20 | 5.20 |  | 
2 | Oc1ccc(O)c(COCc2cc(O)ccc2O)c1 | 5.25 | 4.24 | 4.74 | 5.26 | 5.34 |  | 
3 | OCc1cc(OCc2cc(O)ccc2O)ccc1O | 5.19 | 4.23 | 5.02 | 4.26 | 5.21 |  | 
4 | COCc1cc(O)cc(Cl)c1O | 4.19 | 4.24 | 4.25 | 5.17 | 5.07 |  | 
5 | COCc1cc(O)c(Cc2cc(O)c(Cc3cc(O)ccc3O)cc2O)cc1O | 5.26 | 4.24 | 4.63 | 4.48 | 5.59 |  | 
6 | Oc1ccc(O)c(COCc2cc(O)cc(Cl)c2O)c1 | 5.24 | 4.21 | 4.74 | 5.21 | 5.37 |  | 
7 | OCc1cc(OCc2cc(O)ccc2O)cc(Cl)c1O | 5.26 | 4.41 | 4.84 | 5.28 | 5.36 |  | 
8 | OCc1cc(O)c(Cc2cc(O)ccc2O)c(Cl)c1O | 5.19 | 5.22 | 5.24 | 5.29 | 5.39 | 35.9% | 31.8%
9 | COCc1cc(O)ccc1O | 4.06 | < 4.00 | < 4.00 | 4.23 | 5.01 |  | 
10 | OCc1c(O)c(Cl)cc(O)c1Cc1cc(O)ccc1O | 4.24 | 4.20 | 4.86 | 4.26 | 5.28 |  | 
